Experimental findings from ChEMBL document CHEMBL3351969, “Chalcone based azacarboline analogues as novel antitubulin agents: design, synthesis, biological evaluation and molecular modelling studies” (Eur J Med Chem, 2014) are described below.

Assay [1] concerns COLO 205. Briefly: Cytotoxicity against human COLO205 cells assessed as growth inhibition after 48 hrs by sulforhodamine B assay. The format is functional, cell-based. The conditions noted are these: COLO 205, 48 h. The method in brief: (§1)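 SRB growth assay with compound dilutions over several concentrations. Cells were pre-grown 24 h at 37°C in a CO2 incubator, then exposed for 48 h. Cells were fixed with 50% TCA (1 h, 4°C) and stained with 0.4% SRB in 1% acetic acid for 30 min. Bound dye was solubilised in 0.01 M Tris-HCl (pH 10.4) and read at 540 nm. Percent inhibition versus untreated (blank-subtracted) was used to calculate IC50.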
In general terms: In SRB staining, fixed cells bind dye roughly in proportion to their protein.

Assay [2] deals with THP-1. Briefly: Cytotoxicity against human THP1 cells assessed as growth inhibition at 50 uM after 48 hrs by sulforhodamine B assay. The class given is functional. The conditions noted are these: THP-1, 48 h, read-out: GI. A digest of the protocol:
(§2)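 Single-point SRB screen at 50 µM. Cells were seeded and grown 24 h at 37°C in a CO2 incubator, then exposed to compound in complete medium for 48 h. Cells were fixed with 50% TCA for 1 h at 4°C, water-washed, and stained with 0.4% SRB in 1% acetic acid for 30 min. After 1% TCA washes, dye was dissolved in Tris-HCl (0.01 M, pH 10.4) and OD read at 540 nm.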

Assay [3] is described as follows: Cytotoxicity against human HCT116 cells assessed as growth inhibition at 50 uM after 48 hrs by sulforhodamine B assay. The format is functional. The conditions noted are these: HCT-116, 48 h, read-out: GI. The method in brief:
as §2

Assay [4] concerns COLO 205. Briefly: Cytotoxicity against human COLO205 cells assessed as growth inhibition at 50 uM after 48 hrs by sulforhodamine B assay. The format is functional. The conditions noted are these: COLO 205, 48 h, read-out: GI. The method in brief:
as §2

Assay [5] relates to THP-1. The assay is described as follows: Cytotoxicity against human THP1 cells assessed as growth inhibition after 48 hrs by sulforhodamine B assay. The format is functional, cell-based. The conditions noted are these: THP-1, 48 h. A digest of the protocol: as §1
A short description of assay [6]: Cytotoxicity against human HCT116 cells assessed as growth inhibition after 48 hrs by sulforhodamine B assay. The format is functional, cell-based. The note with it: HCT-116, 48 h. A digest of the protocol: as §1
Assay [7] deals with A549. The assay is described as follows: Cytotoxicity against human A549 cells assessed as growth inhibition at 50 uM after 48 hrs by sulforhodamine B assay. The note with it: for inhibition of growth at 50 µM: A549, 48 h, read-out: GI. The format is functional. The method in brief:
as §2

Assay [8] concerns the target Tubulin. The assay is described as follows: Inhibition of tubulin (unknown origin) polymerization after 1 hr by spectrophotometry. The format is protein-complex assay, Homo sapiens. The method in brief:
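Kit tubulin (10 mg in 1 mL general tubulin buffer plus 10 µL of 100 mM GTP) was held at 4°C. Compounds came from a 100 µM DMSO stock diluted to 50, 25 and 10 µM (pre-assay dilutions). Compound was pre-warmed in plate wells 2 min at 37°C before adding tubulin diluted in polymerization buffer (general buffer, glycerol buffer, GTP).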

Assay [9] deals with THP-1. Briefly: Disruption of microtubule organization in human THP1 cells at 5 uM after 48 hrs by immunofluorescence technique. The format is cell-based. The method in brief: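 THP-1 cells were exposed to 1 µM paclitaxel or 5 µM test agent for 48 h, alongside untreated controls. Microtubules and unassembled tubulin were immunostained (green) and DNA was stained with DAPI. Microtubule organisation was examined by confocal microscopy.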

The subject of assay [10] is THP-1. Briefly: Disruption of microtubule organization in human THP1 cells at 1 uM after 48 hrs by immunofluorescence technique. The format is cell-based.
In assay [11] the test system is A549. The assay is described as follows: Cytotoxicity against human A549 cells assessed as growth inhibition at 1 uM after 48 hrs by sulforhodamine B assay. The class given is functional. The conditions noted are these: A549, 48 h, read-out: GI.
Assay [12] relates to THP-1. Briefly: Cytotoxicity against human THP1 cells assessed as growth inhibition at 1 uM after 48 hrs by sulforhodamine B assay. The format is functional. The conditions noted are these: THP-1, 48 h, read-out: GI.
Assay [13] can be described thus: Cytotoxicity against human HCT116 cells assessed as growth inhibition at 1 uM after 48 hrs by sulforhodamine B assay. The format is functional. The note with it: HCT-116, 48 h, read-out: GI.
The test system of assay [14] is COLO 205. The assay is described as follows: Cytotoxicity against human COLO205 cells assessed as growth inhibition at 1 uM after 48 hrs by sulforhodamine B assay. The class given is functional. The note with it: COLO 205, 48 h, read-out: GI.

Counter-ions that a name gives are not always drawn. Calls of active or inactive are those of the source. No cut-off for these calls is given here.

As to `CC(=O)n1c2cccc(Cl)c2c2cc(-c3ccc4ccccc4c3)nnc21`, the IC50 came to 17.6 µM in [1], 14 µM in [5] and 16.2 µM in assay [6]. Moreover, the inhibition of growth at 50 µM was 68% in [2], 45% in assay [3], 41% in [4] and 19% in assay [7].

As to `CC(=O)n1c2ccccc2c2cc(-c3cccc4ccccc34)nnc21`, the IC50 was determined as 5.74 µM in assay [1], 8.97 µM in assay [8], 2.39 µM in assay [5] and 4.36 µM in assay [6]. Also, the inhibition of growth at 50 µM in [2] was determined as 89%; in [3], 80%; in assay [4], 83%. Besides, in assay [7], the “growth inhibition (GI)” value is “inactive”.

`CC(=O)n1c2cccc(Cl)c2c2cc(-c3cccc4ccccc34)nnc21`: the results for the IC50 in assay [1], in assay [5] and in assay [6] were 18 µM, 14.1 µM and 15.7 µM, respectively. Further, the inhibition of growth at 50 µM in assay [2] came to 65%; in [3], 44%; in [4], 40%; in [7], 18%.

Regarding `COc1ccc(-c2cc3c4c(Cl)cccc4n(C(C)=O)c3nn2)cc1OC`, the half-inhibitory concentration (IC50) in [1] is 17.2 µM; in assay [5], 13.8 µM; in assay [6], 15.8 µM. Moreover, the results for the inhibition of growth at 50 µM in assay [2], in [3] and in assay [4] were 71%, 49% and 54%, respectively. In addition, the “growth inhibition (GI)” value in assay [7] is “inactive”.

Regarding `CC(=O)n1c2ccccc2c2cc(-c3cccs3)nnc21`, the half-maximal inhibitory concentration (IC50) came out at 7.15 µM in [1], 4.31 µM in assay [5] and 6.17 µM in [6]. The inhibition of growth at 50 µM in assay [2] came out at 76%; in assay [3], 71%; in assay [4], 69%; in assay [7], 10%.

In the case of `CC(=O)n1c2ccccc2c2cc(-c3ccccc3)nnc21`, the IC50 in [1] amounted to 8.11 µM; in assay [5], 5.75 µM; in assay [6], 7.77 µM. For the same compound, the inhibition of growth at 50 µM in assay [2] stood at 71%; in assay [3] it was 66%; in assay [4], 64%; in [7], 10%.

For the compound `COc1ccc(-c2cc3c4ccccc4n(C(C)=O)c3nn2)cc1OC`, the IC50 in assay [1] turned out to be 5.69 µM; in assay [8] it was 4.92 µM; in assay [5], 2.33 µM; in assay [6] it was 4.4 µM. In addition, the inhibition of growth at 50 µM was 90% in assay [2], 80% in [3], 82% in assay [4] and 12% in assay [7].

As to `CC(=O)n1c2ccccc2c2cc(-c3ccc[nH]3)nnc21`, the results for the IC50 in assay [1], in [5] and in [6] were 7.23 µM, 4.28 µM and 6.14 µM, respectively. Further, the inhibition of growth at 50 µM in assay [2] came out at 78%; in [3], 72%; in assay [4] it was 68%; in assay [7], 12%.

Consider `COc1cc(-c2cc3c4ccccc4n(C(C)=O)c3nn2)cc(OC)c1OC`, for which the IC50 in [1] turned out to be 4.15 µM; in assay [8], 2.41 µM; in assay [5], 1.13 µM; in assay [6] it was 2.89 µM. For the same compound, the inhibition of growth at 50 µM in assay [2] was found to be 99%; in [3] it was 86%; in [4] it was 89%; in assay [7], 20%. Besides, the result in [9] was Active.

As for `CC(=O)O[C@H]1C(=O)[C@@]2(C)[C@H]([C@H](OC(=O)c3ccccc3)[C@]3(O)C[C@H](OC(=O)[C@H](O)[C@@H](NC(=O)c4ccccc4)c4ccccc4)C(C)=C1C3(C)C)[C@]1(OC(C)=O)CO[C@@H]1C[C@@H]2O` [PACLITAXEL], the result in [10] was Active. Further, the inhibition of growth at 1 µM in assay [11] stood at 70%.

As to `CC(=O)n1c2ccccc2c2cc(-c3ccc4ccccc4c3)nnc21`, the IC50 in [1] amounted to 5.76 µM; in assay [8], 8.91 µM; in assay [5] it was 2.41 µM; in assay [6], 4.44 µM. Besides, the inhibition of growth at 50 µM in assay [2] was found to be 89%; in assay [3], 81%; in assay [4], 82%. Also, the “growth inhibition (GI)” value in assay [7] is “inactive”.

On to `COc1ccc(-c2cc3c4ccccc4n(C(C)=O)c3nn2)cc1`, for which the results for the IC50 in assay [1], in assay [5] and in assay [6] were 6.63 µM, 3.45 µM and 5.23 µM, respectively. Besides, the inhibition of growth at 50 µM amounted to 81% in assay [2], 72% in assay [3], 72% in [4] and 10% in assay [7].

`COc1cc(-c2cc3c4c(Cl)cccc4n(C(C)=O)c3nn2)cc(OC)c1OC`: the concentration for half-maximal inhibition (IC50) in assay [1] stood at 17 µM; in assay [5] it was 13.4 µM; in assay [6] it was 15.7 µM. Further, the results for the inhibition of growth at 50 µM in [2], in [3] and in assay [4] were 77%, 66% and 59%, respectively. Besides, the “growth inhibition (GI)” value in assay [7] was “inactive”.

On to `COc1cccc2c1C(=O)c1c(O)c3c(c(O)c1C2=O)C[C@@](O)(C(=O)CO)C[C@@H]3O[C@H]1C[C@H](N)[C@H](O)[C@H](C)O1` [DOXORUBICIN HYDROCHLORIDE], for which the inhibition of growth at 1 µM was 71% in assay [12], 66% in assay [13] and 72% in [14].

In the case of `COc1ccc(-c2cc3c4c(Cl)cccc4n(C(C)=O)c3nn2)cc1`, the 50% inhibitory concentration (IC50) in assay [1] was found to be 18.2 µM; in assay [5] it was 14.9 µM; in [6], 16.9 µM. Besides, the inhibition of growth at 50 µM in [2] was 60%; in assay [3] it was 36%; in assay [4] it was 39%; in assay [7] it was 14%.

By IC50 is commonly meant the concentration that inhibits the measured activity by half.
